In ChEMBL document CHEMBL1154636, “Exploring the importance of piperazine N-atoms for sigma(2) receptor affinity and activity in a series of analogs of 1-cyclohexyl-4-[3-(5-methoxy-1,2,3,4-tetrahydronaphthalen-1-yl)propyl]piperazine (PB28)” (J Med Chem, 2009):

Assays:
[1] = Selectivity ratio of Ki for sigma 2 receptor in Wistar Hannover rat liver membrane to Ki for sigma 1 receptor in Dunkin guinea pig brain; type: cell membranes
Summary of the method: (§1)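 Ratios were calculated from Ki values. Sigma-1 Ki was measured with (+)-[3H]-pentazocine on guinea-pig brain membranes without cerebellum. […] Each IC50 came from six to nine concentrations, in two or three experiments with duplicates.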

[2] = Displacement of [3H]DTG form sigma 2 receptor in Wistar Hannover rat liver membrane by radioreceptor binding assay; type: cell membranes
Summary of the method: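 Specific binding was defined with DTG (85-96%). IC50 came from six to nine drug concentrations, in two or three experiments with duplicate samples.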

[3] = target: T1, 3-beta-hydroxysteroid-Delta(8),Delta(7)-isomerase (Cavia porcellus, UniProt Q60490); experiment: Displacement of [3H](+/-)-emopamil from EBP in Dunkin guinea pig liver membrane by radioreceptor binding assay; type: cell membranes
T1 sequence (Q60490 whole entry): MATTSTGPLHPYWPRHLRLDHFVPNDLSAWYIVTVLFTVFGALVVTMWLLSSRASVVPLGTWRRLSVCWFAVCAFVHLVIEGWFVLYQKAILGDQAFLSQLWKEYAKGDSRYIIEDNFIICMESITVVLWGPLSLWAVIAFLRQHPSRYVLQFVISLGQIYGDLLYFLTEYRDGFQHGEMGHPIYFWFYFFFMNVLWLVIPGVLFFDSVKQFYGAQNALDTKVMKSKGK

[4] = target: Sigma non-opioid intracellular receptor 1 (Cavia porcellus, UniProt Q60492); experiment: Displacement of [3H](+)-pentazocine ((+)-[2S-(2R,6R,11R)]-1,2,3,4,5,6-hexahydro-6,11-dimethyl- 3-(3-methyl-2-butenyl)-2,6-methano-3-benzazocine- 8-ol) from sigma 1 receptor in Dunkin guinea pig brain membrane by radioreceptor binding assay; type: cell membranes
Sequence of Sigma non-opioid intracellular receptor 1 (Cavia porcellus, UniProt Q60492) (Q60492 whole entry): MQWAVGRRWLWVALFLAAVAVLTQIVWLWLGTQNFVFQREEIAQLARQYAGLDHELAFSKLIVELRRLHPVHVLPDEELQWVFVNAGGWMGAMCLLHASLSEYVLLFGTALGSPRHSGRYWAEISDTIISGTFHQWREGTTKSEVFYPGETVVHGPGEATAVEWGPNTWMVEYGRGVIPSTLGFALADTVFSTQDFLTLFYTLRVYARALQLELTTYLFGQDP
Summary of the method: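 IC50 came from six to nine concentrations, in two or three experiments with duplicate samples. Compounds were tested as hydrochloride salts, or as methylammonium iodides where applicable.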

SK-N-SH [5] = experiment: Antiproliferative activity against human SK-N-SH cells after 48 hrs by MTT assay; type: functional, cell-based
Summary of the method: (§2)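 Human SK-N-SH neuroblastoma cells were grown in RPMI 1640 with 10% FBS, 2 mM glutamine, penicillin/streptomycin, 1 mM pyruvate and 1% non-essential amino acids at 37 °C under 5% CO2. Cells were plated at 10 000/well and dosed next day at 1–100 μM, with solvent (ethanol, DMSO) controls. After 48 h, 0.5 mg/mL MTT was added for 3 h at 37 °C. Formazan was dissolved in DMSO and read at 570 and 630 nm.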

[6] = Selectivity ratio of Ki for sigma 1 receptor in Dunkin guinea pig brain membrane to Ki for sigma 2 receptor in Wistar Hannover rat liver membrane; type: cell membranes; summary of the method: as §1
SK-N-SH [7] = experiment: Inhibition of human SK-N-SH cell proliferation at 100 uM after 48 hrs by MTT assay; type: functional; summary of the method: as §2
[8] = Displacement of [3H]DTG form sigma receptor in guinea pig brain; set-up: species or system Cavia porcellus
[9] = target: Sigma non-opioid intracellular receptor 1 (Rattus norvegicus, UniProt Q9R0C9); experiment: Displacement of [3H](+/-)-pentazocine from sigma 1 receptor in rat whole brain
Sequence of Sigma non-opioid intracellular receptor 1 (Rattus norvegicus, UniProt Q9R0C9) (Q9R0C9 whole entry): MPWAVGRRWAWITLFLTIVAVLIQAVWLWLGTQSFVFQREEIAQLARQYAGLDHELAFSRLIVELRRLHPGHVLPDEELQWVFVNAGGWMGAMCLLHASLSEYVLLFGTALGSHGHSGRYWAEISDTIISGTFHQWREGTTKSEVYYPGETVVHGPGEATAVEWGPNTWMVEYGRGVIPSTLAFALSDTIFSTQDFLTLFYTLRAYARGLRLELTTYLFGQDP

[10] = Binding affinity to sigma 2 receptor in human SK-N-SH cells; type: cell-based
[11] = Displacement of [3H]DTG form sigma 2 receptor in rat liver membrane; type: cell membranes
Summary of the method: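 IC50 taken from six to nine drug concentrations, two or three experiments with duplicate samples, and converted to Ki. Tested as hydrochloride salts, or as methylammonium iodide salts for the quaternized analogs.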

## COc1cccc2c1CCCC2CCCC1CCN(C2CCCCC2)CC1 (stereo unspecified)
[1]
  Ratio Ki: 24
[2]
  Ki: 26.6 nM
[3]
  Ki: 1.46 nM
[4]
  Ki: 1.1 nM
SK-N-SH [5]
  EC50: 1400 nM

## C1CCC(N2CCNCC2)CC1
[2]
  Ki: > 5000 nM
[3]
  Ki: > 1000 nM
[4]
  Ki: > 5000 nM

## COc1cccc2c1CCCC2CCCCCN1CCC(C2CCCCC2)CC1 (stereo unspecified)
[6]
  Ratio Ki: 3.3
[2]
  Ki: 72.3 nM
[3]
  Ki: 49 nM
[4]
  Ki: 236 nM

## CC(=O)N1CCN(C2CCCCC2)CC1
[2]
  Ki: > 5000 nM
[3]
  Ki: > 1000 nM
[4]
  Ki: > 5000 nM

## COc1cccc2c1CCCC2CCC[N+]1(C)CC[N+](C)(C2CCCCC2)CC1 (stereo unspecified)
[6]
  Ratio Ki: > 3
[2]
  Ki: 1710 nM
[3]
  Ki: 150 nM
[4]
  Ki: > 5000 nM
SK-N-SH [7]
  inhibition at 100 µM: 30%

## c1ccc(CCN2CCN(c3ccccn3)CC2)cc1
SK-N-SH [7]
  inhibition at 100 µM: 38%

## COc1cccc2c1CCCC2CCCN1CCOCC1 (stereo unspecified)
[1]
  Ratio Ki: 49
[2]
  Ki: 442 nM
[4]
  Ki: 9.1 nM

## CC(C(O)c1ccc(O)cc1)N1CCC(Cc2ccccc2)CC1 (racemic) [IFENPRODIL]
[3]
  Ki: 10.2 nM

## COc1cccc2c1CCCC2CCC[N+]1(C)CCN(C2CCCCC2)CC1 (stereo unspecified)
[6]
  Ratio Ki: 9.4
[2]
  Ki: 6.78 nM
[3]
  Ki: 32 nM
[4]
  Ki: 63.7 nM
SK-N-SH [7]
  inhibition at 100 µM: 26%

## COc1cccc2c1CCCC2CCCN1CCNCC1 (stereo unspecified)
[1]
  Ratio Ki: 2.7
[8]
  Ki: > 877 nM
[2]
  Ki: 590 nM
[3]
  Ki: 35.4 nM
[4]
  Ki: 218 nM

## O=C(C1CCCCC1)N1CCN(C2CCCCC2)CC1
[1]
  Ratio Ki: 56
[2]
  Ki: 201 nM
[3]
  Ki: 230 nM
[4]
  Ki: 3.59 nM

## COc1cccc2c1CCCC2CCCN1CCCCC1 (stereo unspecified)
[1]
  Ratio Ki: 12
[2]
  Ki: 41.2 nM
[9]
  Ki: 18.2 nM
[3]
  Ki: 11.1 nM
[4]
  Ki: 3.38 nM

## CC(C)=CCN1CC[C@]2(C)c3cc(O)ccc3C[C@H]1[C@H]2C [(+)-PENTAZOCINE]
[10]
  Ki: 1860 nM

## COc1cccc2c1CCCC2CCCN1CCN(C2CCCCC2)CC1 (stereo unspecified)
[11]
  Ki: 0.68 nM
SK-N-SH [5]
  EC50: 9970 nM

## COc1cccc2c1CCCC2CCCNCC(=O)NC1CCCCC1 (stereo unspecified)
[6]
  Ratio Ki: 5
[2]
  Ki: 798 nM
[3]
  Ki: 1230 nM
[4]
  Ki: 3910 nM

## COc1cccc2c1CCCC2CCCN1CC[N+](C)(C2CCCCC2)CC1 (stereo unspecified)
[6]
  Ratio Ki: 26
[2]
  Ki: 13 nM
[3]
  Ki: 23 nM
[4]
  Ki: 338 nM
SK-N-SH [7]
  inhibition at 100 µM: 22%

## Cc1ccccc1NC(=N)Nc1ccccc1C [DITOLYLGUANIDINE]
[2]
  Ki: 32 nM

## COc1cccc2c1CCCC2CCCN1CCN(CCCC2CCCc3c(OC)cccc32)CC1 (stereo unspecified)
[6]
  Ratio Ki: > 42
[2]
  Ki: 120 nM
[3]
  Ki: 470 nM
[4]
  Ki: > 5000 nM

## COc1cccc2c1CCCC2CCCN1CCC(C2CCCCC2)CC1 (stereo unspecified)
[6]
  Ratio Ki: 7.6
[2]
  Ki: 18.8 nM
[3]
  Ki: 7.4 nM
[4]
  Ki: 143 nM
SK-N-SH [5]
  EC50: 3640 nM

## COc1cccc2c1CCCC2CCC(=O)N1CCN(C2CCCCC2)CC1 (stereo unspecified)
[1]
  Ratio Ki: 1630
[2]
  Ki: 179 nM
[3]
  Ki: 7.4 nM
[4]
  Ki: 0.11 nM

## C1CCC(CCCN2CCN(C3CCCCC3)CC2)CC1
[1]
  Ratio Ki: 19
[3]
  Ki: 4.7 nM
[4]
  Ki: 0.25 nM
SK-N-SH [5]
  EC50: 52100 nM

## CCN1CCN(C2CCCCC2)CC1
[1]
  Ratio Ki: 5.6
[2]
  Ki: 349 nM
[3]
  Ki: 64.4 nM
[4]
  Ki: 62.4 nM

## COc1cccc2c1CCCC2CCCN1CCC(O)(C2CCCCC2)CC1 (stereo unspecified)
[1]
  Ratio Ki: 1.6
[2]
  Ki: 9.27 nM
[3]
  Ki: 10.4 nM
[4]
  Ki: 5.56 nM
SK-N-SH [5]
  EC50: 15900 nM

## C1CCC(N2CCN(C3CCCCC3)CC2)CC1
[1]
  Ratio Ki: 5.6
[2]
  Ki: 11.5 nM
[3]
  Ki: 17 nM
[4]
  Ki: 2.05 nM
SK-N-SH [7]
  inhibition at 100 µM: 4%

## CC(=O)N1CCN(C)CC1
[2]
  Ki: > 10000 nM
[3]
  Ki: > 1000 nM
[4]
  Ki: > 5000 nM

## COc1cccc2c1CCCC2CCCN1CCN(C(=O)C2CCCCC2)CC1 (stereo unspecified)
[6]
  Ratio Ki: > 16
[2]
  Ki: 304 nM
[3]
  Ki: 550 nM
[4]
  Ki: > 5000 nM

## COc1cccc2c1CCCC2NCCN1CCC(C2CCCCC2)CC1 (stereo unspecified)
[1]
  Ratio Ki: 111
[2]
  Ki: 74.7 nM
[4]
  Ki: 0.67 nM

## COc1cccc2c1CCCC2OCCN1CCC(C2CCCCC2)CC1 (stereo unspecified)
[1]
  Ratio Ki: 1.8
[2]
  Ki: 161 nM
[4]
  Ki: 91 nM
